# Measurements reported in ChEMBL document CHEMBL1208772, “Design, synthesis, and structure-activity relationship study of conformationally constrained analogs of indole-3-carboxamides as novel CB1 cannabinoid receptor agonists” (Bioorg Med Chem Lett, 2010).
# Legend:
# Cannabinoid receptor 1 [1] = molecular target: T1, Cannabinoid receptor 1 (Homo sapiens, UniProt P21554); test: Agonist activity at human cannabinoid CB1 receptor expressed in CHO cells after 5 hrs by luciferase reporter gene assay; assay type: functional, cell-based
# T1 sequence (P21554 whole entry): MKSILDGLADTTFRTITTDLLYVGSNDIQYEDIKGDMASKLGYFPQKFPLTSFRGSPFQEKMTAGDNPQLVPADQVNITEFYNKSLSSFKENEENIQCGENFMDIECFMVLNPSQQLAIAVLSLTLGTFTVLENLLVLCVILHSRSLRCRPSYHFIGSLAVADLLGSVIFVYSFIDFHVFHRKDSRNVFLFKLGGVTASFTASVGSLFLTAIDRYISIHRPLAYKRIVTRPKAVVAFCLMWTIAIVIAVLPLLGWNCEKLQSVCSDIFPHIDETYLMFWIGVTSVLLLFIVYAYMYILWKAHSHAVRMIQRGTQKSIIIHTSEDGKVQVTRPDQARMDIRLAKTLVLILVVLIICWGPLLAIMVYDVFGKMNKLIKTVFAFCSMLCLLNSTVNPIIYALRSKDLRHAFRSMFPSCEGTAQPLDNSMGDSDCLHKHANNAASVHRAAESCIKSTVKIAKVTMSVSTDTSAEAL
# Method in brief: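 Functional agonism was tested in CHO cells doubly transfected with human CB1 and a luciferase reporter gene. Potency is reported as pEC50, the mean of three experiments.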
# Cannabinoid receptor 2 = Cannabinoid receptor 2 (Homo sapiens, UniProt P34972); test: Displacement of [3H]CP-55940 from human cannabinoid CB2 receptor expressed in insect Sf9 cells
# Cannabinoid receptor 2, sequence (P34972 whole entry): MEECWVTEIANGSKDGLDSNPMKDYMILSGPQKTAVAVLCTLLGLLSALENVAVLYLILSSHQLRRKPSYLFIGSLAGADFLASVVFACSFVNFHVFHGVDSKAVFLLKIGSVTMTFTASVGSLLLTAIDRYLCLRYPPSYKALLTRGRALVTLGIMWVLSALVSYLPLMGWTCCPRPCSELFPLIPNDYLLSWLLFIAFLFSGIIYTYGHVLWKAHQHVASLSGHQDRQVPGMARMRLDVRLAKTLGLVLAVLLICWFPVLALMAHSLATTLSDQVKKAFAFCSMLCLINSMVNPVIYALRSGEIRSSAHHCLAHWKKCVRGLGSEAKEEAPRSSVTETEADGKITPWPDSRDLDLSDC
# Method in brief: (§1)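 Affinity at CB1 and CB2 came from radioligand competition binding with [3H]CP 55,940 and is reported as pKi.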
# Cannabinoid receptor 1 [2] = molecular target: T1, Cannabinoid receptor 1; test: Displacement of [3H]CP-55940 from human cannabinoid CB1 receptor expressed in insect Sf9 cells; method in brief: as §1
# [3] = Aqueous solubility of the compound at citrate buffer of pH 4.9; assay type: physicochemical
# Method in brief: (§2)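 MSF solubility of the HCl salt was measured in citrate buffer (nominal pH 5) and in PBS (nominal pH 7.4). The final pH of each solution was recorded and reported alongside the solubility in mg/L.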
# [4] = Aqueous solubility of the compound at phosphate buffer solution of pH 7; assay type: physicochemical; method in brief: as §2
# [5] = Volume of distribution at steady state in ICR mouse at 0.5 umol/kg, iv; assay type: ADME, organism-based; details: in vivo, read-out: Vdss
# Method in brief: (§3)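 ICR mice received a single iv dose in saline vehicle. Brain and plasma levels were measured with terminal sampling under CO2. Plasma Cmax was taken at t = 0.05 h. Brain exposure was given as Cmax, tmax and AUC over 0–1 h, plus a brain:plasma Cmax ratio from the same study.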
# [6] = Cmax in ICR mouse plasma at 0.5 umol/kg, iv after 0.05 hrs; assay type: ADME, organism-based; set-up: dose 0.5 umol/kg, route intravenous; method in brief: as §3
# Mus musculus = test: Antinociceptive activity against Freund's complete adjuvant-induced […] pain in iv dosed mouse assessed as increase in tail flick latency by tail flick test; assay type: functional
# [7] = Clearance in ICR mouse at 0.5 umol/kg, iv; assay type: ADME, organism-based; details: in vivo; method in brief: as §3
# [8] = AUC in ICR mouse plasma at 0.5 umol/kg, iv; assay type: ADME; method in brief: as §3
# [9] = Intrinsic clearance in mouse liver microsomes; assay type: ADME, Microsome
# [10] = Elimination half life in ICR mouse at 0.5 umol/kg, iv; assay type: ADME, organism-based; details: in vivo, read-out: beta t1/2 (converted); method in brief: as §3
# [11] = Tmax in ICR mouse brain at 0.5 umol/kg, iv; assay type: ADME, organism-based; method in brief: as §3
# Brain = test: AUC (0 to 1 hr) in ICR mouse brain at 0.5 umol/kg, iv; assay type: ADME, organism-based; set-up: dose 0.5 umol/kg, time < 1 hr, route intravenous; details: in vivo; method in brief: as §3
# [12] = Cmax in ICR mouse brain at 0.5 umol/kg, iv; assay type: ADME, organism-based; set-up: dose 0.5 umol/kg, route intravenous; method in brief: as §3
# [13] = Ratio of Cmax in brain to plasma in ICR mouse brain at 0.5 umol/kg, iv; assay type: ADME; details: brain and plasma; method in brief: as §3
# [14] = Aqueous solubility of the compound at citrate buffer of pH 5; assay type: physicochemical
# [15] = Aqueous solubility of the compound at phosphate buffer solution of pH 6.7; assay type: physicochemical
smiles,measurement,setting,value
C[C@@H]1CN(C)C[C@H](C)N1C(=O)c1cn2c3c(cccc13)OC[C@H]2C1CCCCC1,EC50,Cannabinoid receptor 1 [1],63.1 nM
C[C@@H]1CN(C(=O)c2cn3c4c(cccc24)OC[C@H]3C2CCCCC2)C[C@H](C)N1,EC50,Cannabinoid receptor 1 [1],126 nM
CCN1CCN(C(=O)c2cn3c4c(cccc24)OC[C@H]3C2CCCCC2)CC1,Ki,Cannabinoid receptor 2,3.98 nM
same,Ki,Cannabinoid receptor 1 [2],12.6 nM
C[C@@H]1CNC[C@H](C)N1C(=O)c1cn2c3c(cccc13)OC[C@H]2C1CCCCC1,EC50,Cannabinoid receptor 1 [1],794 nM
CCN1CCN(C(=O)c2cn3c4c(cccc24)OC[C@@H]3C2CCCCC2)CC1,solubility,[3],> 4000 µg/mL
same,solubility,[4],308 µg/mL
same,EC50,Cannabinoid receptor 1 [1],> 10000 nM
CCN1[C@H](C)CN(C(=O)c2cn(CC3CCCCC3)c3c(OC)cccc23)C[C@@H]1C,EC50,Cannabinoid receptor 1 [1],10 nM
O=C(c1cn2c3c(cccc13)OC[C@H]2C1CCCCC1)N1CCNCC1,EC50,Cannabinoid receptor 1 [1],3980 nM
COc1cccc2c(C(=O)N3C[C@@H](C)N(C)[C@@H](C)C3)cn(CC3CCCCC3)c12,EC50,Cannabinoid receptor 1 [1],25.1 nM
C[C@H]1CN(C(=O)c2cn3c4c(cccc24)OC[C@H]3C2CCCCC2)CCN1,EC50,Cannabinoid receptor 1 [1],501 nM
CCN1CCN(C(=O)c2cn3c4c(cccc24)OCC3C2CCCCC2)CC1 (configuration not stated),EC50,Cannabinoid receptor 1 [1],31.6 nM
C[C@H]1CN(C(=O)c2cn3c4c(cccc24)OC[C@H]3C2CCCCC2)CCN1C,Vd,[5],2.6 L/kg
same,Cmax,[6],51.5 ng/mL
same,Ki,Cannabinoid receptor 2,0.398 nM
same,ED50,Mus musculus,0.19 µmol/kg
same,clearance,[7],134 mL/min/kg
same,AUC,[8],23.7 ng·h/mL
same,microsomal CLint,[9],> 180 µL/min/mg
same,half-life,[10],13.8 min
same,Tmax,[11],10.2 min
same,AUC,Brain,44.6 ng·h/g
same,Cmax,[12],76.2 ng/g
same,Ki,Cannabinoid receptor 1 [2],2 nM
same,Kp,[13],1.48
CCN1CCN(C(=O)c2cn3c4c(cccc24)CCC3C2CCCCC2)CC1 (configuration not stated),solubility,[3],3510 µg/mL
same,solubility,[4],114 µg/mL
same,EC50,Cannabinoid receptor 1 [1],25.1 nM
CCN1CCN(C(=O)c2cn(CC3CCCCC3)c3c(OC)cccc23)CC1,solubility,[14],3400 µg/mL
same,solubility,[15],216 µg/mL
same,EC50,Cannabinoid receptor 1 [1],158 nM
